For assay [1], the target named is T1, 11-beta-hydroxysteroid dehydrogenase type 2 (Homo sapiens, UniProt P80365).
T1 sequence (P80365 whole entry): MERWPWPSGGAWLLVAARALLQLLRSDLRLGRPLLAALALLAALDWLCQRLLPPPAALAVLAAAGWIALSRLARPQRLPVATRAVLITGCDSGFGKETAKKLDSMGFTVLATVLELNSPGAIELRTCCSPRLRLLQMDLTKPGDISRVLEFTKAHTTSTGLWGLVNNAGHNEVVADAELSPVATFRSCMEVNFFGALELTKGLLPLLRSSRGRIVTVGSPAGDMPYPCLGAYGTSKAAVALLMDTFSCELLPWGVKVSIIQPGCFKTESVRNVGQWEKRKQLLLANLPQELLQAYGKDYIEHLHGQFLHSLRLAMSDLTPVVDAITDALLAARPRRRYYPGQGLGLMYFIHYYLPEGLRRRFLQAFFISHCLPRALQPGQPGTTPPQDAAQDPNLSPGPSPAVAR
Kind of assay: Inhibition of human 11beta-HSD2.

Assay [2] concerns the target T2, 11-beta-hydroxysteroid dehydrogenase 1 (Homo sapiens, UniProt P28845). Kind of assay: Inhibition of human 11beta-HSD1 expressed in HEK293 cell microsomes assessed as inhibition of [3H]cortisone conversion to [3H]cortisol by scintillation proximity assay. Further details: species or system Microsome. Summed up:
(§1)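 Enzyme source: microsomal fraction from HEK-293 cells stably transfected with 11β-HSD1 (human or mouse), incubated with NADPH and [3H]cortisone. The [3H]cortisol product is captured by a monoclonal antibody on protein A-coated SPA beads. IC50 is averaged over at least two independent experiments, at least duplicate per concentration.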
A general note: SPA uses beads or plates that emit light when radiolabelled molecules are held near them.

For assay [3], the target named is T3, 11-beta-hydroxysteroid dehydrogenase type 2 (Mus musculus, UniProt P51661).
T3 sequence (P51661 whole entry): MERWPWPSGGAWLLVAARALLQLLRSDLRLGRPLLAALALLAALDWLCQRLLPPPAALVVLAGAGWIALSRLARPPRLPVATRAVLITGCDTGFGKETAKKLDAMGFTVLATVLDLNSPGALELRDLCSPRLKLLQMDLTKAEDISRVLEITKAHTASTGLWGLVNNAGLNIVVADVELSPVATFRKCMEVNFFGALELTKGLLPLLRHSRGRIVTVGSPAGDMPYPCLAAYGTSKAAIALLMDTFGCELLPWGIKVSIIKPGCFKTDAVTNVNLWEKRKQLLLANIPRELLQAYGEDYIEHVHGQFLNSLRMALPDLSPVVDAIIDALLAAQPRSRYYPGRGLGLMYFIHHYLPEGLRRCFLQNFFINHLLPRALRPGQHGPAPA
Kind of assay: Inhibition of mouse 11beta-HSD2. The method in brief:
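Scintillation proximity assay using microsomes containing mouse 11β-HSD2. IC50 is averaged over at least two independent experiments, with at least two replicates per concentration.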

The species entered for another assay is Homo sapiens. Kind of assay: selectivity ratio of IC50 for human 11beta-HSD2 to IC50 for human 11beta-HSD1. Summed up: (§2)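 Ratio of 11β-HSD2 IC50 to 11β-HSD1 IC50 for the same species (mouse or human). Both IC50s come from microsome-based scintillation proximity assays, averaged over at least two independent experiments with at least duplicate wells per concentration. Only compounds exceeding 50% inhibition in the primary screen were evaluated.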

Assay [4] deals with 11-beta-hydroxysteroid dehydrogenase 1 (Mus musculus, UniProt P50172). Kind of assay: Inhibition of mouse 11beta-HSD1 expressed in HEK293 cell microsomes assessed as inhibition of [3H]cortisone conversion to [3H]cortisol by scintillation proximity assay. Also on record: species or system Microsome. The method in brief: as §1
Sequence of 11-beta-hydroxysteroid dehydrogenase 1 (Mus musculus, UniProt P50172) (P50172 whole entry): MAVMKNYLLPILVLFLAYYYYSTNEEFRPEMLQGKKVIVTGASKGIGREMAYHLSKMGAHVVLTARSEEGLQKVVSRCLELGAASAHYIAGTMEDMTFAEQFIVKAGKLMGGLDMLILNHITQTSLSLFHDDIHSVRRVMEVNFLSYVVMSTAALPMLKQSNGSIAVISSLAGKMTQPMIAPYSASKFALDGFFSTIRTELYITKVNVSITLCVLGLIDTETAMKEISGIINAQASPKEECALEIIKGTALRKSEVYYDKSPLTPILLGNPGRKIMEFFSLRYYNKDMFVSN
The species named for another assay is Mus musculus. Kind of assay: Selectivity ratio of IC50 for mouse 11beta-HSD2 to IC50 for mouse 11beta-HSD1. The method in brief: as §2
Assay [5] has as its target T2, 11-beta-hydroxysteroid dehydrogenase 1. Kind of assay: Inhibition of human 11beta-HSD1. Summed up: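 Scintillation proximity assay on microsomes from HEK-293 cells stably transfected with human 11β-HSD1. Microsomes were incubated with NADPH and [3H]cortisone. The [3H]cortisol formed was captured by a monoclonal antibody on protein A-coated SPA beads. Compounds were first screened at […]; those giving over 50% inhibition went on to full IC50 determination. Each value comes from at least two independent experiments, with duplicates or more at each concentration.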

Assay [6] deals with 11-beta-hydroxysteroid dehydrogenase 1 (Rattus norvegicus, UniProt P16232). Kind of assay: Inhibition of rat 11beta-HSD1.
Sequence of 11-beta-hydroxysteroid dehydrogenase 1 (Rattus norvegicus, UniProt P16232) (P16232 whole entry): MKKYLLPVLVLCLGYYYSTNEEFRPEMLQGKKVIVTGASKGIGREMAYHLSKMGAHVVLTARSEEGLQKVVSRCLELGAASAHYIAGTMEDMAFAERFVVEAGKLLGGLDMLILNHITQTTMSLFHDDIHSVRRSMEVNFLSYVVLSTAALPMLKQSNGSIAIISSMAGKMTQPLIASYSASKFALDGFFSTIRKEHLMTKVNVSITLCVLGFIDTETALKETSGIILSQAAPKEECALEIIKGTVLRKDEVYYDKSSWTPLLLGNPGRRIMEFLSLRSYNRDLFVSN
The target of assay [7] is 11-beta-hydroxysteroid dehydrogenase 1 (Mus musculus) (UniProt P50172). Kind of assay: Inhibition of mouse 11beta-HSD1 expressed in HEK293 cell microsomes assessed as inhibition of [3H]cortisone conversion to [3H]cortisol at 1 uM by scintillation proximity assay. The note with it: Microsome. Summed up:
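Primary single-concentration screen in the SPA. Mouse 11β-HSD1 HEK-293 stable-transfectant microsomes are incubated with NADPH and [3H]cortisone, and [3H]cortisol is captured by antibody-coupled protein A SPA beads. Inhibitory ratio is the average of two determinations, with deviation from the average of 10% of the average value.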

SMILES strings stand for the structures. pIC50: −log10 of the molar value.

Sequence of 11-beta-hydroxysteroid dehydrogenase 1 (Mus musculus) (P50172 whole entry, looked up): as the sequence (P50172 whole entry) above
T2 sequence (P28845 whole entry): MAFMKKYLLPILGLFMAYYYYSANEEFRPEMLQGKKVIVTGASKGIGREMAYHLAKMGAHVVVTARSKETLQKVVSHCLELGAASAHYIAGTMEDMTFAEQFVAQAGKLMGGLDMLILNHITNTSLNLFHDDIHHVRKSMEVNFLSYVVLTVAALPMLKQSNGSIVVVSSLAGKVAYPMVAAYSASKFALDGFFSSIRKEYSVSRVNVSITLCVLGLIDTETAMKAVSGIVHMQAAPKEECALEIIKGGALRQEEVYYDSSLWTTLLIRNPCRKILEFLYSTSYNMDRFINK

What is called pIC50 is the IC50 on a negative log10 scale, so that one unit is a factor of ten. As for `C[C@@]12CCC[C@@](C)(C(=O)O)[C@H]1CC[C@@]13C[C@H](CC[C@H]12)[C@@](O)(CO)C3`, the pIC50 in assay [1] is less than 3.00; in assay [2], 5.91; in [3], less than 3.00; in assay [4], 5.49. Further, the Ratio IC50 in the assay listed under Homo sapiens is greater than 809; in the assay filed under Mus musculus, greater than 311.

On to `C[C@@H]1CC(n2c(=O)[nH]c3ccccc32)C[C@@H](C)N1C(=O)c1cc(Cl)c(N)c(Cl)c1` (stereo not given in full), for which the pIC50 in assay [5] was 7.66; in [6] it was 7.41.

The inhibition is the change of the read-out against control, counted positive when it falls. Regarding `C=C1C[C@@]23CC[C@H]4[C@@](C)(CCC[C@@]4(C)C(=O)O)[C@@H]2CC[C@@H]1C3` [KAURENOIC ACID], the figures for the pIC50 in [3] and in [4] were 3.30 and 6.45, respectively. Moreover, in assay [7], the inhibition came out at 82.4%. Besides, the Ratio IC50 in the assay filed under Mus musculus stood at 1400.

Regarding `C[C@@]1(CO)CCC[C@]2(C)[C@@H]1CC[C@@]13C[C@H](CC[C@H]12)[C@@](O)(CO)C3`, the pIC50 in assay [1] was less than 3.00; in [2], 6.04; in assay [3], less than 3.00; in [4], 5.55. Besides, the Ratio IC50 in the assay listed under Homo sapiens is greater than 1100; in the assay listed under Mus musculus, greater than 357.

`C=C1C[C@@]23CC[C@@H]4[C@](C)(CO)CCC[C@@]4(C)[C@@H]2CC[C@H]1C3`: the negative-log IC50 (pIC50) is 5.00 in [1], 5.85 in assay [2], less than 3.00 in assay [3] and 5.81 in assay [4]. For the same molecule, the Ratio IC50 in the assay listed under Homo sapiens is 7; in the assay filed under Mus musculus, greater than 640. In [7], the inhibition was found to be 20.4%.

With `C=C1[C@H]2CC[C@H]3[C@]4(C)CCC[C@@](C)(C(=O)O)[C@H]4CC[C@]3(C2)[C@H]1O`, the negative-log IC50 (pIC50) in [2] was less than 6.00; in [3], less than 4.00; in assay [4] it was 6.59. In addition, the inhibition in assay [7] amounted to 55.5%. For the same molecule, the Ratio IC50 in the assay listed under Mus musculus was greater than 387.
